ChEMBL document CHEMBL3588757, “Structure-based design, synthesis and biological testing of piperazine-linked bis-epipodophyllotoxin etoposide analogs” (Bioorg Med Chem, 2015)
Activity calls are given as the source filed them. The rule behind the calls is not given here.

Columns and labels:
[1] = tested on: K562; experiment: Induction of apoptosis in human K562 cells assessed as increase in proportion of apoptotic and apoptotic/necrotic cells at 10 uM after 24 to 48 hrs by annexin V-FITC/propidium iodide staining based two-color fluorescence flow cytometry; assay type: functional, cell-based
[2] = tested on: K562; experiment: Cytotoxicity against human K562 cells assessed as cell growth inhibition after 72 hrs by MTS assay; assay type: functional, cell-based; conditions: K562, 72 h
[3] = tested on: K562; experiment: Induction of apoptosis in human K562 cells assessed as decrease in proportion of viable cells at 10 uM after 24 to 48 hrs by annexin V-FITC/propidium iodide staining based two-color fluorescence flow cytometry; assay type: functional, cell-based
[4] = tested on: CHO; experiment: Induction of apoptosis in CHO cells assessed as increase in sub-G0/G1 cell population at 10 uM after 49 hrs by propidium iodide staining based flow cytometry (Rvb <2%); assay type: functional, Cricetulus griseus
[5] = tested on: CHO; experiment: Induction of cell cycle arrest in CHO cells assessed as accumulation at G2/M phase at 10 uM after 21 hrs by propidium iodide staining based flow cytometry; assay type: functional; conditions: Cricetulus griseus
[6] = tested on: K562; experiment: Relative resistance, ratio of IC50 for etoposide-resistant human K/VP.5 cells to IC50 for human K562 cells; assay type: functional
[7] = molecular target: DNA topoisomerase 2-alpha (Homo sapiens) (UniProt P11388); experiment: Inhibition of full-length human recombinant topoisomerase 2-alpha mediated relaxation and cleavage of supercoiled pBR322 plasmid DNA to linear DNA by ethidium bromide staining based gel electrophoresis assay
Chain of DNA topoisomerase 2-alpha (Homo sapiens) (P11388 whole entry): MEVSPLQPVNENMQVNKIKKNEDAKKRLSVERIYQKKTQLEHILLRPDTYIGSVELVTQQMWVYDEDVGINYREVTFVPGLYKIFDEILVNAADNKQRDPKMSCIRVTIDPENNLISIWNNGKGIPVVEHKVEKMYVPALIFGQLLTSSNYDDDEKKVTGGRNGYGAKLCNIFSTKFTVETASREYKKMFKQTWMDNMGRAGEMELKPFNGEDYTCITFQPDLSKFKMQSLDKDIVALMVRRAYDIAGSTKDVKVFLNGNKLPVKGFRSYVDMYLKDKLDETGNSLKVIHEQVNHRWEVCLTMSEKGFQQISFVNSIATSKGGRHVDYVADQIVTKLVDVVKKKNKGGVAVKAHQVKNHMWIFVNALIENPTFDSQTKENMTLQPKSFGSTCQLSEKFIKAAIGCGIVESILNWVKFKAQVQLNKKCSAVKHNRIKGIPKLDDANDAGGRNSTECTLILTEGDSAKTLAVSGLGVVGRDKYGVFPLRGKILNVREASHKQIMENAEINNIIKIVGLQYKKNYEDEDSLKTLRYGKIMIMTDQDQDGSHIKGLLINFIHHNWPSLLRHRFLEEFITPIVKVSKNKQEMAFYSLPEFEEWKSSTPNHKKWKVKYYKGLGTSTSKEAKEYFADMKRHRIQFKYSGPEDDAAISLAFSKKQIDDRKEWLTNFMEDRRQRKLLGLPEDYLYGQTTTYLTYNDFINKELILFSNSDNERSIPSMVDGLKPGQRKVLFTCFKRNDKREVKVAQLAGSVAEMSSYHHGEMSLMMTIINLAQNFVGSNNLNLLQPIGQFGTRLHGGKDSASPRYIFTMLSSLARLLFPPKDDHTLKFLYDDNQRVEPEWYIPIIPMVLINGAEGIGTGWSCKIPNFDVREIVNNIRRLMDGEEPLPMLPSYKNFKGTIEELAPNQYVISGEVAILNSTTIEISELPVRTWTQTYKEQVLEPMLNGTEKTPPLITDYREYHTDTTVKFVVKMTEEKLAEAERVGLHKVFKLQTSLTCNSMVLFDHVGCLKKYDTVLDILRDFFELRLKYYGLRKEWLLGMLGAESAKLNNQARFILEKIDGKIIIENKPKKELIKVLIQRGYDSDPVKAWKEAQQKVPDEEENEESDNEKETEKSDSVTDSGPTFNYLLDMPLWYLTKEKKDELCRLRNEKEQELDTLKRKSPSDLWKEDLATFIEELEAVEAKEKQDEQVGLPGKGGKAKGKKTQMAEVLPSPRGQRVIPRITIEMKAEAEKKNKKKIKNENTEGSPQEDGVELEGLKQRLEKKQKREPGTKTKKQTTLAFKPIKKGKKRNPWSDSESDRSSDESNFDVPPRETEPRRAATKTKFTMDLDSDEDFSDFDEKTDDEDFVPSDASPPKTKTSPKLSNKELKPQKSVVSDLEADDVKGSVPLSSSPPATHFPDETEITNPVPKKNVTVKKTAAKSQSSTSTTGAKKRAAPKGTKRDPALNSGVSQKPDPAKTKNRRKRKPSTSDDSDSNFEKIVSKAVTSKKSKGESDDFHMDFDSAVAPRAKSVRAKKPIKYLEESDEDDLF
In short: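 Recombinant full-length human topoisomerase IIα with supercoiled pBR322 DNA at 37 °C. Components mixed on ice before drug addition. Complexes trapped with SDS; products run on ethidium bromide gels. Linear DNA identified against a HindIII-linearized marker; repeated on three days.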

[8] = tested on: K562; experiment: Induction of DNA double strand breaks in human K562 cells assessed as increase in gamma-H2AX level at 25 uM after 4 hrs by chemiluminescence analysis; assay type: functional, cell-based
In short: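 K562 cells (3.4 × 10^5/mL) exposed 4 h at 37 °C to 25 µM drug or DMSO. Lysed in Tris pH 6.7/SDS buffer; 50 µg protein on 14% SDS-PAGE, PVDF blot. Rabbit anti-γH2AX (1:1000, overnight), GAPDH loading control, HRP secondary. Chemiluminescence imaged by CCD.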

[9] = molecular target: DNA topoisomerase 2-alpha (Homo sapiens) (UniProt P11388); experiment: Inhibition of full-length human recombinant topoisomerase 2-alpha assessed as conversion of […] DNA at 100 uM by ethidium bromide based gel-assay
[10] = molecular target: DNA topoisomerase 2-alpha (Homo sapiens) (UniProt P11388); experiment: Inhibition of full-length human recombinant topoisomerase 2-alpha-mediated decatenation activity of kDNA at >10 uM by ethidium bromide based gel-assay
[11] = Cytotoxicity against etoposide-resistant human K/VP.5 cells assessed as cell growth inhibition after 72 hrs by MTS assay; assay type: functional, cell-based; conditions: K/VP.5, 72 h
In short: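 K/VP.5 cells are a K562-derived subline, 26-fold etoposide-resistant, with decreased topoisomerase IIα mRNA and protein. Cells were grown in suspension in αMEM with 10% fetal calf serum. Drugs were given from DMSO stocks, with final DMSO typically 0.4% or less. Read-out was MTS absorbance after 72 h. Typically nine concentrations were run in duplicate on two days. IC50 came from a four-parameter logistic fit.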

[12] = tested on: K562; experiment: Induction of apoptosis in human K562 cells assessed as decrease in proportion of viable cells at 1 uM after 24 to 48 hrs by annexin V-FITC/propidium iodide staining based two-color fluorescence flow cytometry; assay type: functional, cell-based
In short: (§1)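 K562 cells (1 × 10^6/mL), untreated or given 1 µM compound (10 µM etoposide control) at 37 °C for 24 h or 48 h. Annexin V-FITC plus propidium iodide two-colour flow cytometry. Cells are scored as viable, apoptotic-only (annexin+/PI−), apoptotic/necrotic (annexin+/PI+) or necrotic.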

[13] = tested on: CHO; experiment: Induction of apoptosis in CHO cells assessed as increase in sub-G0/G1 cell population at 1 uM after 49 hrs by propidium iodide staining based flow cytometry; assay type: functional; conditions: Cricetulus griseus
In short: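 CHO cells grown to confluence in α-MEM/10% FCS, serum-starved 48 h (0% FCS), then seeded at 2 × 10^5 cells/mL and repleted with 10% FCS. Continuously treated from repletion with 1 µM compound (10 µM etoposide, DMSO control) for various times. Propidium iodide DNA staining, flow cytometric phase distribution including sub-G0/G1.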

[14] = tested on: K562; experiment: Induction of apoptosis in human K562 cells assessed as increase in caspase 3/7 activity at 1 uM by luminescence analysis; assay type: functional, cell-based; conditions: TDE = time-dependent effect
In short: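 K562 cells at 2 × 10^5 cells/mL treated with vehicle or 1 µM compound for 24 or 48 h. Lysates assayed with a luminogenic DEVD-aminoluciferin caspase-3/7 substrate and read by luminescence. Four wells (eight for control); unpaired t-test vs control; repeated on two days.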

[15] = tested on: K562; experiment: Induction of apoptosis in human K562 cells assessed as increase in proportion of apoptotic and apoptotic/necrotic cells at 1 uM after 24 to 48 hrs by annexin V-FITC/propidium iodide staining based two-color fluorescence flow cytometry; assay type: functional, cell-based; in short: as §1
[16] = molecular target: DNA topoisomerase 2-alpha (Homo sapiens) (UniProt P11388); experiment: Inhibition of full-length human recombinant topoisomerase 2-alpha-mediated decatenation activity of kDNA by ethidium bromide based gel-assay
[17] = tested on: CHO; experiment: Induction of cell cycle arrest in CHO cells assessed as accumulation at G2/M phase at 1 uM by propidium iodide staining based flow cytometry; assay type: functional; conditions: Cricetulus griseus

COc1cc([C@@H]2c3cc4c(cc3[C@@H](O[C@@H]3O[C@@H]5CO[C@@H](C)O[C@H]5[C@H](O)[C@H]3O)[C@H]3COC(=O)[C@H]23)OCO4)cc(OC)c1O [ETOPOSIDE]
Activity [1]: Active
IC50 [2]: 0.163 µM
Activity [3]: Active
Activity [4]: 39%
Activity [5]: Active
Ratio IC50 [6]: 15.4
Effect on topoisomerase 2-alpha DNA cleavage (qualitative) [7]: Dose-dependent effect
Activity [8]: Active
Inhibition (qualitative activity call) [9]: Active
Inhibition of decatenation activity (qualitative) [10]: Active
IC50 [11]: 2.5 µM

COc1cc([C@@H]2c3cc4c(cc3[C@@H](NC(=O)CN3CCN(CCCCCCCCCCN5CCNCC5)CC3)[C@H]3COC(=O)[C@H]23)OCO4)cc(OC)c1O
Activity [12]: Active
IC50 [2]: 0.026 µM
Activity [13]: Active
Ratio IC50 [6]: 6
Effect on topoisomerase 2-alpha DNA cleavage (qualitative) [7]: Dose-dependent effect
Activity [8]: Active
Activity [14]: tde
Activity [15]: Active
Inhibition of decatenation activity (qualitative) [10]: Active
IC50 [11]: 0.156 µM

COc1cc([C@@H]2c3cc4c(cc3[C@@H](NC(=O)CN3CCN(CCCN5CCNCC5)CC3)[C@H]3COC(=O)[C@H]23)OCO4)cc(OC)c1O
IC50 [2]: 1.27 µM
Ratio IC50 [6]: 10.5
Effect on topoisomerase 2-alpha DNA cleavage (qualitative) [7]: Dose-dependent effect
Activity [8]: Active
inhibition [16]: Active
IC50 [11]: 13.3 µM

COc1cc([C@@H]2c3cc4c(cc3[C@@H](NC(=O)CN3CCN(CCCCCCCCN5CCNCC5)CC3)[C@H]3COC(=O)[C@H]23)OCO4)cc(OC)c1O
IC50 [2]: 0.103 µM
Ratio IC50 [6]: 5.4
Effect on topoisomerase 2-alpha DNA cleavage (qualitative) [7]: Dose-dependent effect
Activity [8]: Active
Inhibition of decatenation activity (qualitative) [10]: Active
IC50 [11]: 0.556 µM

COc1cc([C@@H]2c3cc4c(cc3[C@@H](NC(=O)CN3CCN(CCCCCCCCN5CCN(CC(=O)N[C@@H]6c7cc8c(cc7[C@@H](c7cc(OC)c(O)c(OC)c7)[C@H]7C(=O)OC[C@@H]76)OCO8)CC5)CC3)[C@H]3COC(=O)[C@H]23)OCO4)cc(OC)c1O
Activity [12]: Active
IC50 [2]: 0.016 µM
Activity [17]: Active
Activity [13]: Active
Ratio IC50 [6]: 7.4
Effect on topoisomerase 2-alpha DNA cleavage (qualitative) [7]: Dose-dependent effect
Activity [8]: Active
Inhibition (qualitative activity call) [9]: Active
Activity [14]: tde
Activity [15]: Active
Inhibition of decatenation activity (qualitative) [10]: Active
IC50 [11]: 0.115 µM

COc1cc([C@@H]2c3cc4c(cc3[C@@H](NC(=O)CN3CCN(CCCCCCCCCCCCN5CCN(CC(=O)N[C@@H]6c7cc8c(cc7[C@@H](c7cc(OC)c(O)c(OC)c7)[C@H]7C(=O)OC[C@@H]76)OCO8)CC5)CC3)[C@H]3COC(=O)[C@H]23)OCO4)cc(OC)c1O
IC50 [2]: 0.067 µM
Ratio IC50 [6]: 8.2
Effect on topoisomerase 2-alpha DNA cleavage (qualitative) [7]: Dose-dependent effect
Inhibition (qualitative activity call) [9]: Active
Inhibition of decatenation activity (qualitative) [10]: Active
IC50 [11]: 0.549 µM
